The record followed here is ChEMBL document CHEMBL1250424, “Design, synthesis and evaluation of 2-amino-4-m-bromoanilino-6-arylmethyl-7H-pyrrolo[2,3-d]pyrimidines as tyrosine kinase inhibitors and antiangiogenic agents” (Bioorg Med Chem, 2010).

The target in assay [1] is Epidermal growth factor receptor (Homo sapiens, UniProt P00533). Briefly: Inhibition of EGFR expressed in human A431 cells. The class given is cell-based, A-431.
The target of assay [2] is Vascular endothelial growth factor receptor 2 (Homo sapiens, UniProt P35968). Briefly: Inhibition of VEGFR2 expressed in human A431 cells. The assay is classed as cell-based, A-431.
Vascular endothelial growth factor receptor 2, sequence (P35968 whole entry): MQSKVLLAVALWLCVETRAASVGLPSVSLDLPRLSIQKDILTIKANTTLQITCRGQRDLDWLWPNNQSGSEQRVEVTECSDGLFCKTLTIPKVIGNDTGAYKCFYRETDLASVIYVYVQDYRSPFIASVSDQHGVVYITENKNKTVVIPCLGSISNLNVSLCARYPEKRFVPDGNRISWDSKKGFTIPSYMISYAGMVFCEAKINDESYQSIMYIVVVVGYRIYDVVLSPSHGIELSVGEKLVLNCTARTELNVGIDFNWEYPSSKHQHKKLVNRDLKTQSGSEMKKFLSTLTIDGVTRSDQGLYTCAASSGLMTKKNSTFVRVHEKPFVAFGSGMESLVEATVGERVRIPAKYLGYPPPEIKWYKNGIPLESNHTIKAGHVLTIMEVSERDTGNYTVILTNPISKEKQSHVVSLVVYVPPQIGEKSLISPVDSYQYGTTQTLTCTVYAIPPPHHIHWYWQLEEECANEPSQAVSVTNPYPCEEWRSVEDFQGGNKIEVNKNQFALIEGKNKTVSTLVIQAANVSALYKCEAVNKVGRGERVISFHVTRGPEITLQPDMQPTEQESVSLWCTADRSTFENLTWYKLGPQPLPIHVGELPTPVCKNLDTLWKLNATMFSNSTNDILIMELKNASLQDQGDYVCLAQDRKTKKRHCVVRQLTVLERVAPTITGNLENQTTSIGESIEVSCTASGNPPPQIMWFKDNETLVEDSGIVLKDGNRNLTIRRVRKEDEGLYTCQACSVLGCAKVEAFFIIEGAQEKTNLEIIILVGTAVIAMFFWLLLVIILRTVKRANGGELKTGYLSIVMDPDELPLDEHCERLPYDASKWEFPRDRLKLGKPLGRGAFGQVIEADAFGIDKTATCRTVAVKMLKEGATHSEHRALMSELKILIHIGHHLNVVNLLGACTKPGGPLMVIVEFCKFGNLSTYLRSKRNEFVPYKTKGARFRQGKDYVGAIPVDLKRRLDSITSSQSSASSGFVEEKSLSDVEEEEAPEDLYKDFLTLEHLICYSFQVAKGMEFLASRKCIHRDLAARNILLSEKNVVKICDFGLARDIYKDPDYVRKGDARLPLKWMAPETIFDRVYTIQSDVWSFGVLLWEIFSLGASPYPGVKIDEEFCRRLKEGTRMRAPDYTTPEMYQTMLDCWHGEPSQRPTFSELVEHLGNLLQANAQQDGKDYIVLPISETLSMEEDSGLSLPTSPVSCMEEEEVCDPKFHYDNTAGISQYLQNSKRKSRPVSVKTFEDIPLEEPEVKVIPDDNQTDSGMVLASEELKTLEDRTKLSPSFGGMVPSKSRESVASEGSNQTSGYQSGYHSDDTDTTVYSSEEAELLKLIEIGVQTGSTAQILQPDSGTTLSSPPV
For assay [3], the target named is Platelet-derived growth factor receptor beta (Homo sapiens, UniProt P09619). Briefly: Inhibition of PDGFRbeta expressed in human A431 cells. The class given is cell-based, A-431.
Platelet-derived growth factor receptor beta, sequence (P09619 whole entry): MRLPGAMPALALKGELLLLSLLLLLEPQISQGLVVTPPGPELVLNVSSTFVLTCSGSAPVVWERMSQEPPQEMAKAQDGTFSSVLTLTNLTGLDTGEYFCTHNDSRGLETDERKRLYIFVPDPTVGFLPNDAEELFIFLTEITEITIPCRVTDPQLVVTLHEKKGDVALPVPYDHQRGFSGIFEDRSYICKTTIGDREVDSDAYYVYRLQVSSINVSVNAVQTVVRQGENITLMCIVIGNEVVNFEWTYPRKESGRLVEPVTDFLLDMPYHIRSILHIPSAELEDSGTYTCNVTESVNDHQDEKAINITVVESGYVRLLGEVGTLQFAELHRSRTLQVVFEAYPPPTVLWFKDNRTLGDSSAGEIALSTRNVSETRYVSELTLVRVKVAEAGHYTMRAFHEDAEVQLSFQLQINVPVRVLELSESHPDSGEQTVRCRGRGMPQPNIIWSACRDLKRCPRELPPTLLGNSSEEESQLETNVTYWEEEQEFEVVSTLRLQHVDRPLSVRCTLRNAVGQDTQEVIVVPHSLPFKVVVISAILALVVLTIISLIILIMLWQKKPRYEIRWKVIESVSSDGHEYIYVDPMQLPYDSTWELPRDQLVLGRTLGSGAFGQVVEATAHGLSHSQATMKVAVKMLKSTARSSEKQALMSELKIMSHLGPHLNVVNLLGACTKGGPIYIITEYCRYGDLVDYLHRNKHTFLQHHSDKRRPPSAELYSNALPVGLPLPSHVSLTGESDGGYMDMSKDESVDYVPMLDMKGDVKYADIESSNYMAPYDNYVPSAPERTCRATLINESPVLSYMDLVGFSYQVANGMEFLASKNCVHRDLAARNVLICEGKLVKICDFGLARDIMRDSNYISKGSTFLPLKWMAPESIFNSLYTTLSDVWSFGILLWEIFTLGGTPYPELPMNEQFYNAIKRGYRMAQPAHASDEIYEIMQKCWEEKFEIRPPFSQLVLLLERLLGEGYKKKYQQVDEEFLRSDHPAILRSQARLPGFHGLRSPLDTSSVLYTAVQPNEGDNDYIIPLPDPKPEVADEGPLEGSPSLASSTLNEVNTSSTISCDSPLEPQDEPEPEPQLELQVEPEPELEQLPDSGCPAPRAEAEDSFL
Assay [4] concerns A-431. The assay can be described thus: Cytotoxicity against human A431 cells. The assay is classed as functional, cell-based. The method, boiled down:
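Growth inhibition of A431 cells, which over-express EGFR, measured in culture. Cisplatin was run in each evaluation as the reference standard. Each assay was performed 2-3 times, with 4-5 replicates per assay.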

A short description of assay [5]: Antiangiogenic activity in fertilized chicken egg by CAM assay. The assay is classed as functional, Gallus gallus.

Bounds are passed on as bounds.

Epidermal growth factor receptor, sequence (P00533 whole entry): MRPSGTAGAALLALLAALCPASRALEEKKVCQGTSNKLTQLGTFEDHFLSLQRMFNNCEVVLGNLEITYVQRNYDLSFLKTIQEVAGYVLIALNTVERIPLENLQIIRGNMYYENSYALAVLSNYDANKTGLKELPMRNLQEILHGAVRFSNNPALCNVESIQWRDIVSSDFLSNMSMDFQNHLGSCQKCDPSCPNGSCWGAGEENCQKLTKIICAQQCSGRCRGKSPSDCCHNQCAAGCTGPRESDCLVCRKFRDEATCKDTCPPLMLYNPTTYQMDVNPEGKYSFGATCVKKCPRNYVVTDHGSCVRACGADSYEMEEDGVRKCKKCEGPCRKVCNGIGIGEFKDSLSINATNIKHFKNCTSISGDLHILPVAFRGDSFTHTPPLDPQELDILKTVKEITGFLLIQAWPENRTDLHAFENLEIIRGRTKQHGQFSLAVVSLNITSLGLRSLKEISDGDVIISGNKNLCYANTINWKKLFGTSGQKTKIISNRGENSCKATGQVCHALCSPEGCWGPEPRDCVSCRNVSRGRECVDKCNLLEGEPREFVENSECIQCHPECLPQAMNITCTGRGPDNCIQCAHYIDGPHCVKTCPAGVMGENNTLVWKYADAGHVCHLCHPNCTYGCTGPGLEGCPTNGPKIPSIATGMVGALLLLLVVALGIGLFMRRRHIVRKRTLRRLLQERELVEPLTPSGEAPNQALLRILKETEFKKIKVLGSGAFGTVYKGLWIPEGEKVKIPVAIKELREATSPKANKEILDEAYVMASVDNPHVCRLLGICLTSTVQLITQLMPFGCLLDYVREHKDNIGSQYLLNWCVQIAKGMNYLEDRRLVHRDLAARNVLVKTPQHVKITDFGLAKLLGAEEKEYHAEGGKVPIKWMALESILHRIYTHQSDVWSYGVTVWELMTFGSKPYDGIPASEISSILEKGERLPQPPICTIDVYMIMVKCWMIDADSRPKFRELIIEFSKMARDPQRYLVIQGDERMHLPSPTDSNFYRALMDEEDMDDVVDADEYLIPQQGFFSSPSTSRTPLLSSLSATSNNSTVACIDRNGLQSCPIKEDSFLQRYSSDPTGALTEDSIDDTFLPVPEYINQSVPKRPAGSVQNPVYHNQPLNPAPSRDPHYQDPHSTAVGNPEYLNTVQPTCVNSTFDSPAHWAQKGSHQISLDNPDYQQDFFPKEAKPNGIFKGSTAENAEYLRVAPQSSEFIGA

What is called IC50 is the concentration that inhibits the measured activity by half. A lower IC50 goes with greater potency. For `CN(c1cccc(Br)c1)c1nc(N)nc2c1cc(Cc1ccccc1)n2C`, the IC50 in assay [1] is 254 µM; in assay [2], more than 200 µM; in assay [3], 71.7 µM; in assay [4] it was 50.9 µM; in assay [5], 2.6 µM.
Consider `COc1ccc(OC)c(Cc2cc3c(Nc4cccc(Br)c4)nc(N)nc3[nH]2)c1`, for which the IC50 in assay [2] came out at 0.62 µM; in assay [5], 1.32 µM.
In the case of `Cc1ccccc1Cc1cc2c(N(C)c3cccc(Br)c3)nc(N)nc2[nH]1`, the IC50 in assay [1] is 31.2 µM; in assay [2], more than 200 µM; in assay [3] it was 34.8 µM; in assay [4] it was more than 500 µM; in assay [5], 0.93 µM.
Molecule `Cc1ccccc1Cc1cc2c(Nc3cccc(Br)c3)nc(N)nc2[nH]1` had an IC50 in assay [2] of 0.25 µM.
As for `CN(c1cccc(Br)c1)c1nc(N)nc2[nH]c(Cc3ccccc3)cc12`, the IC50 in assay [1] is 53.1 µM; in assay [2], 89.2 µM; in assay [3], more than 500 µM; in assay [4], 45.7 µM; in assay [5], 1.56 µM.
In the case of `Cn1c(Cc2ccccc2)cc2c(Nc3cccc(Br)c3)nc(N)nc21`, the IC50 is more than 200 µM in assay [1]; more than 200 µM in assay [2]; 2.8 µM in assay [3]; 27.9 µM in assay [4]; 6.22 µM in assay [5].
Regarding `COc1ccc(OC)c(Cc2cc3c(N(C)c4cccc(Br)c4)nc(N)nc3n2C)c1`, the IC50 is 0.5 µM in assay [1]; more than 200 µM in assay [2]; more than 500 µM in assay [3]; 94.1 µM in assay [4]; 2.05 µM in assay [5].
On the same counts, the results for `COc1ccc(OC)c(Cc2cc3c(Nc4cccc(Br)c4)nc(N)nc3n2C)c1` are more than 200 µM, more than 200 µM, 348 µM, 35.6 µM and 3.3 µM.
The matching figures for `Cc1ccccc1Cc1cc2c(Nc3cccc(Br)c3)nc(N)nc2n1C`: 12.8 µM, 116 µM, more than 500 µM, 204 µM and 3 µM.
The matching figures for `COc1ccc(OC)c(Cc2cc3c(N(C)c4cccc(Br)c4)nc(N)nc3[nH]2)c1`: 144 µM, more than 200 µM, 1.3 µM, 197 µM and 0.83 µM.
For the molecule `Cc1ccccc1Cc1cc2c(N(C)c3cccc(Br)c3)nc(N)nc2n1C`, the IC50 in assay [1] was 1.2 µM; in assay [2], more than 200 µM; in assay [3] it was more than 500 µM; in assay [4], 226 µM; in assay [5] it was 1.6 µM.
